# Compounds with a hit are over-represented: about 3.2% of the library has one in this group of screens.
# CHO parental Ca = signal in parental CHO cells, OX1R antagonist counter-screen. parental CHO-K1, ATP-induced calcium, Fluo-8 fluorescence. inhibition, % at 5.6 µM. 330,000 compounds, 0.63% hits. AID 463079;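 active = inhibition above that plate's mean sample inhibition plus 3 SD, cut at about 26% in these data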
#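 Material – parental CHO cells · Reagent – ATP stimulus · Compound – single nominal dose of 5.6 µM per compound · Detection – Fluo-8 fluorescence · Read-out basis – percent inhibition of calcium signal · Controls – ATP-challenged DMSO wells low, unchallenged DMSO wells high · Repeats – no replicates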
# OX1R antag-1 = antagonists of human orexin 1 receptor (OX1R); O43613; OX1R-expressing cells, FRET antagonist read-out; inhibition, % at 6.6 µM; 330,000 compounds, 1.8% hits; AID 485270; in the data active = inhibition mostly above about 38%, no sharp cut-off; inactive = mostly below about 40%
# GPR7 antag = human neuropeptides B/W receptor 1 antagonism; 290,000 compounds, 1.1% hits; inhibition, % at 4.4 µM; GPR7-expressing cells, fluorescence antagonist assay; AID 1861; in the data active = inhibition above about 16%, passing the limit was not always enough;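 note: cells stimulated with the agonist NPW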
# Target sequence (P48145 whole entry, looked up): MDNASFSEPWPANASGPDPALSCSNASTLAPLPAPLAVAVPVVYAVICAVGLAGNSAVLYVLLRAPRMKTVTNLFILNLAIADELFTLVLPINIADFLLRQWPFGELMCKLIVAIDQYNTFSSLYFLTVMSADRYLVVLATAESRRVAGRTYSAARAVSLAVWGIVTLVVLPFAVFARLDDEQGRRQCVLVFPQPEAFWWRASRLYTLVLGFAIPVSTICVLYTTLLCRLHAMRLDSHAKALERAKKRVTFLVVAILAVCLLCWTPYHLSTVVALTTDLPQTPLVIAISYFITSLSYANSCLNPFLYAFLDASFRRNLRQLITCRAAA
# OX1R antag-2 = blocks the human orexin 1 receptor; O43613; CHO/OX1R cells, Fluo-8 calcium fluorescence, orexin A; inhibition, % at 5 µM; 330,000 compounds, 0.43% hits;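 active = inhibition above its plate's threshold, mean inhibition of all tested compounds on the plate plus 3 SD, cut at about 37% in these data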
# TRPN1 ag = zebrafish TRPN1 (NompC) channel agonism; HEK293 zebrafish TRPN1-YFP, Fluo-8 calcium fluorescence; 100% = response to 87 µM carbachol; activation, % at 3 µM; 220,000 compounds, 0.18% hits; AID 1424;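 active = activation above its plate's cutoff, the mean activation of test wells on that plate plus 3 SD, cut at about 19% in these data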
#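 Material: zebrafish TRPN1-YFP in HEK293 cells; Doses: single test compound dose, 3 µM nominal, 0.3% DMSO; Timing: dye loading 1 h at 37 °C, then 30 min room temperature; Technique: intracellular calcium fluorescence with Fluo-8; Benchmarks: high carbachol 87 µM, low DMSO alone.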
# TRPML3 agonist = human mucolipin-3 channel agonism | activation, % at 3 µM | 220,000 compounds, 0.29% hits | Q8TDD5 | HEK293 TRPML3-YFP, Fluo-8 calcium fluorescence; 100% = the carbachol control signal;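 active = activation above its plate's cutoff, the mean activation of the plate's test wells plus 3 SD, cut at about 12% in these data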
#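 Test system – HEK293 line with stable expression of human TRPML3-YFP channel · Control set – carbachol 87 µM final as high control (100%), DMSO as low control (0%) · Signal – Fluo-8 calcium dye fluorescence, ex 470-495, em 515-575 nm · Incubation – 1-h 37 °C dye load, 5-s basal, 120-s post-compound reads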
# A number is an active result; 0 = inactive; - = no result shown.
SMILES,CHO parental Ca,OX1R antag-1,GPR7 antag,OX1R antag-2,TRPN1 ag,TRPML3 agonist
COc1ccc(CS(=O)(=O)/C(Cl)=C(/Cl)C(=O)Nc2ccc(OC)nc2)cc1,0,0,39.2,0,0,0
OCCCNC(=S)Nc1ccc2nc(-c3ccccn3)c(-c3ccccn3)nc2c1,0,75,0,0,0,0
CC(NC(=O)C1CCN(S(=O)(=O)c2ccc3c(c2)NC(=O)CO3)CC1)c1ccccc1 (centres undefined),0,0,0,0,-,-
COc1cc(/C=C2\S/C(=N/S(=O)(=O)Cc3ccccc3)NC2=O)c([N+](=O)[O-])cc1OC,0,0,0,0,0,0
CCOc1ccccc1N(CC(=O)Nc1c(C)n(C)n(-c2ccccc2)c1=O)S(=O)(=O)c1ccccc1,0,57,0,0,0,0
COCCCNC(=S)NC(=O)c1ccc(C)cc1,0,0,0,0,0,0
CC(C)[C@H](NS(=O)(=O)c1ccccc1F)C(=O)NC1CCCCC1,0,39,-,0,-,-
Cc1ccc(-c2csc(NC(=O)c3c(C)noc3C)n2)cc1C,0,32,-,0,-,-
Cc1ccc(N(C(=O)c2csnn2)C(C(=O)NC2CCCCC2)c2cccnc2)cc1C (centres undefined),0,0,0,0,-,-
COCCOC(=O)c1c(C)oc2ccc(NS(=O)(=O)c3ccccc3)cc12,0,0,0,0,0,0
C/C(=N\NC(=O)c1nnn(-c2nonc2N)c1CN(C)c1ccccc1)c1cccc(O)c1,0,49,0,0,-,-
COc1ccc(Cl)cc1C(=O)CSc1nnnn1C1CCCCC1,52.4,52.5,0,0,0,0
COc1ccc(NC(=O)COC(=O)C2CCN(C(=O)c3ccc(Cl)cc3)CC2)c([N+](=O)[O-])c1,0,38,-,0,-,-
N/C(Cc1ccc(Cl)cc1)=N\OC(=O)C1CCCCC1,0,0,0,0,0,0
COc1cc(CN2CCNC(=O)C2CC(=O)N(C)Cc2ncc[nH]2)cc(OC)c1 (centres undefined),0,0,0,0,0,0
CCn1c(SCC(=O)Nc2nc3ccccc3s2)nc2c(c1=O)SC(C)C2 (centres undefined),0,0,0,0,0,0
Cc1c(Cl)cccc1N=C1SCCN1C(=O)CN1C(=O)NC2(CCCC2)C1=O,0,0,-,0,-,-
CCc1noc(C)c1C(=O)Nc1nc(-c2ccc(NC(C)=O)cc2)cs1,0,58,-,0,-,-
O=C(Nc1ccc(Oc2cccnc2)nc1)c1ccc(C(F)(F)F)cc1,0,0,20,0,0,0
CCCCCCCCCCCCCCCC[n+]1cccc(C(=O)N(CC)CC)c1,57,0,0,0,0,0
Cc1ccc(N(C(=O)c2csnn2)C(C(=O)NC2CCCCC2)c2ccncc2)c(C)c1 (centres undefined),0,0,0,0,-,-
CCn1c2ccccc2c2cc(NC(C)=O)ccc21,0,0,0,0,0,0
COc1cccc(NC(=O)CN(C)C(=O)CN2C(=O)c3ccc([N+](=O)[O-])cc3C2=O)c1,0,48,-,0,-,-
O=C(COc1ccc2c(c1)oc(=O)c1ccccc12)NCC1CCC(C(=O)O)CC1 (centres undefined),0,0,0,0,-,-
CC(C)Nc1oc(-c2cccc3ccccc23)nc1C#N,0,0,0,0,0,0
SMILES,CHO parental Ca,OX1R antag-1,GPR7 antag,OX1R antag-2,TRPN1 ag,TRPML3 agonist
COc1ccccc1CC(=O)N1CCC(CCC(=O)NC2CC2)CC1,0,0,0,0,-,-
O=C(Nc1ccc(N2CCOCC2)cc1)Nc1ccc2nc(-c3ccco3)c(-c3ccco3)nc2c1,0,51.1,0,0,0,0
O=C(Nc1ccccn1)c1ccc([N+](=O)[O-])cc1Cl,0,55.7,0,0,0,0
COc1cccc(NC(=O)Nc2ccc(C)c(Cl)c2)c1,90,0,0,38,0,0
CC[C@]1(C(=O)OC)[C@H]2C(=O)N(C)C(=O)[C@H]2[C@H]2CN(C)C(=NC)N21,0,0,-,0,-,-
CC(NS(=O)(=O)c1ccc2c(c1)C(=O)c1cc(S(=O)(=O)NC(C)C(=O)O)ccc1-2)C(=O)O (centres undefined),0,60,0,0,-,-
CC(C)c1ccc(NC(=O)c2cccc(NC3=NC4CS(=O)(=O)CC4S3)c2)cc1 (centres undefined),0,0,0,0,-,-
O=C1Nc2ccc(Br)cc2C12NNc1ccccc1O2 (centres undefined),78,0,0,60,0,0
COc1ccc(C(CNS(=O)(=O)c2cccc(F)c2)N2CCCC2)cc1 (centres undefined),0,0,-,0,-,-
Fc1ccccc1C1c2[nH]c3ccccc3c2CCN1Cc1ccoc1 (centres undefined),0,0,0,0,0,0
Nc1ccc2nc(-c3ccccc3)[nH]c2c1,0,0,0,0,0,0
